Data reported in publication PMC10653054 (ACS Omega, 2023).

What was measured:
[1] = test system: normal human dermal fibroblast (HDF) cells; assay: MTT cytotoxicity assay, normal HDF cells; assay type: cell-based; details: 48 h, read-out: In vitro antiproliferative effects (IC50) HDF
Procedure, shortened: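 Cells came from the National Cell Bank of Iran and were grown in RPMI-1640 or DMEM with 10% FBS at 37 °C, 5% CO2 and 100% humidity. Test compounds in 0.1% DMSO (n = 3) were incubated 48 h, then MTT for 3 h, with formazan OD read at 570 nm. Controls were 0.1% DMSO (negative) and etoposide (positive). IC50 came from dose–response curves, mean ± SE of at least three independent experiments.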

[2] = test system: caspase-3, cleaved-caspase-3, pro-caspase-3 in Panc-1 cells; assay: Western blot analysis of caspase-3 proteins; assay type: cell-based, human; details: Panc-1, IC50 concentration, 48 h
Procedure, shortened: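 Panc-1 cells were exposed to test compound and harvested after 48 h. Lysates were prepared in lysis buffer, and protein was quantified by Bradford assay. Proteins were separated on 15% SDS-PAGE, transferred to PVDF and probed with primary and secondary antibodies. β-actin was the loading control. Bands were detected by chemiluminescence and imaged.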

Panc-1 cells [3] = assay: Cell cycle analysis by PI staining flow cytometry; assay type: cell-based, human; details: Panc-1, IC50 concentration, 48 h; control 1.82%
Panc-1 cells [4] = assay: Annexin V-FITC/PI dual staining flow cytometry apoptosis assay; assay type: cell-based, human; details: Panc-1, treated at IC50 concentration, 48 h
Procedure, shortened: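 Panc-1 cells were seeded, held overnight at 37 °C under 5% CO2, then exposed to test compound for 48 h. Untreated cells were the negative control. Cells were trypsinized, washed twice in PBS, pelleted at 1200 rpm and resuspended in binding buffer. Labelled annexin V and propidium iodide were added, and cells were incubated 15 min at room temperature in the dark. Flow cytometry followed.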

Compound	IC50 [1]	further results
O=c1[nH]nc(O)c2c(-c3cccc([N+](=O)[O-])c3)c3n(c12)CCn1cccc1-3 [7m, 11-Hydroxy-12-(3-nitrophenyl)-5,6-dihydropyrrolo[2″,1″:3′,4′]pyrazino[1′,2′:1,5] pyrrolo[2,3-d]pyridazin-8(9H)-one]	> 100 µM	caspase-3 protein level [2]: downregulation; pro-caspase-3 protein level [2]: remained unchanged; proportion of cells in the sub-G1 phase (Panc-1 cells [3]): 5.47%; necrosis (Q1) (Panc-1 cells [4]; control 0.586): 0.851%; early apoptosis (Q3) (Panc-1 cells [4]; control 4.12): 5.56%; late apoptosis (Q2) (Panc-1 cells [4]; control 4.12): 5.45%; live cells (Q4) (Panc-1 cells [4]; control 91.2): 88.1%; cell apoptosis (total apoptotic cells) (Panc-1 cells [4]; untreated cells 8.24%): 11.01%
COC(=O)c1c(-c2ccc([N+](=O)[O-])cc2)c2n(c1C(=O)OC)CCn1cccc1-2 [5p, Dimethyl-1-(4-nitrophenyl)-5,6-dihydrodipyrrolo[1,2-a:2′,1′-c]pyrazine-2,3-dicarboxylate]	> 100 µM	
COC(=O)c1c(-c2cccc(Cl)c2)c2n(c1C(=O)OC)CCn1cccc1-2 [5k, Dimethyl-1-(3-chlorophenyl)-5,6-dihydrodipyrrolo[1,2-a:2′,1′-c]pyrazine-2,3-dicarboxylate]	> 100 µM	
COc1cc([C@@H]2c3cc4c(cc3[C@@H](O[C@@H]3O[C@@H]5CO[C@@H](C)O[C@H]5[C@H](O)[C@H]3O)[C@H]3COC(=O)[C@H]23)OCO4)cc(OC)c1O [etoposide, reference compound]	> 100 µM	
COC(=O)c1c(-c2ccccc2C)c2n(c1C(=O)OC)CCn1cccc1-2 [5d, Dimethyl-1-(2-tolyl)-5,6-dihydrodipyrrolo[1,2-a:2′,1′-c]pyrazine-2,3-dicarboxylate]	> 100 µM	
O=c1[nH]nc(O)c2c(-c3ccc(F)cc3)c3n(c12)CCn1cccc1-3 [7h, 12-(4-Fluorophenyl)-11-hydroxy-5,6-dihydropyrrolo[2″,1″:3′,4′]pyrazino[1′,2′:1,5] pyrrolo[2,3-d]pyridazin-8(9H)-one]	> 100 µM	
COC(=O)c1c(-c2cccc(Br)c2)c2n(c1C(=O)OC)CCn1cccc1-2 [5m, Dimethyl-1-(3-bromophenyl)-5,6-dihydrodipyrrolo[1,2-a:2′,1′-c]pyrazine-2,3-dicarboxylate]	> 100 µM	
COC(=O)c1c(-c2ccccc2F)c2n(c1C(=O)OC)CCn1cccc1-2 [5i, Dimethyl-1-(2-fluorophenyl)-5,6-dihydrodipyrrolo[1,2-a:2′,1′-c]pyrazine-2,3-dicarboxylate]	> 100 µM	
Cc1ccc(-c2c3n(c4c(=O)[nH]nc(O)c24)CCn2cccc2-3)cc1 [7e, 11-Hydroxy-12-(p-tolyl)-5,6-dihydropyrrolo[2″,1″:3′,4′]pyrazino[1′,2′:1,5]pyrrolo[2,3-d] pyridazin-8(9H)-one]	> 100 µM	
